Source: ChEMBL document CHEMBL1147105, “In vitro and in vivo activities of PD 0305970 and PD 0326448, new bacterial gyrase/topoisomerase inhibitors with potent antibacterial activities versus multidrug-resistant gram-positive and fastidious organism groups” (2007)
Converted amounts (≈) assume the structure as drawn. The source made the active and inactive calls.

Tests used:
Escherichia coli = assay: Antibacterial efficacy against Escherichia coli Vogel infected orally dosed CD1 mouse model; type: functional
Summary of the method: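 Female CD1 mice, 6–8 weeks old (18–22 g), challenged intraperitoneally (0.5 ml) with ≥100 median lethal doses suspended in 20% hog gastric mucin. Single oral gavage dose at the time of challenge, in 0.5% methylcellulose. Untreated controls of 10 mice per group. PD50 (mg/kg), the dose protecting 50% of mice from lethal infection, calculated by probit analysis.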

Streptococcus pneumoniae [1] = assay: Antibacterial activity against Streptococcus pneumoniae 1-970-1 with gyrB Asp435Glu mutation; type: functional
Streptococcus pneumoniae [2] = assay: Antibacterial activity against Streptococcus pneumoniae 7785; type: functional
Streptococcus pyogenes [3] = assay: Bactericidal activity against Streptococcus pyogenes C203 at 0.008 ug/ml by time-kill study; type: functional, organism-based
Summary of the method: (§1)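 Time-kill in 10 ml of cation-adjusted Mueller-Hinton broth with 3% lysed horse blood, without agitation. Multiples of MIC tested. Samples taken at 0, 2, 4, 6 and 24 h and plated on tryptic soy agar with 5% sheep blood after ≥250-fold dilution, detection limit 10 CFU/ml. Counts read after 24 h at 35°C. Bactericidal defined as a ≥3 log10 drop from the starting inoculum within 24 h.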

Streptococcus pyogenes [4] = assay: Bactericidal activity against Streptococcus pyogenes C203 at 2 ug/ml by time-kill study; type: functional, organism-based; summary of the method: as §1
Streptococcus pneumoniae [5] = assay: Antibacterial activity against Streptococcus pneumoniae 1-970-2 with gyrB Asp435Glu, Glu475Ala and parE Pro475Ser mutation; type: functional
Streptococcus pneumoniae [6] = assay: Bactericidal activity against Streptococcus pneumoniae SV1 at 0.008 ug/ml by time-kill study; type: functional, organism-based; summary of the method: as §1
Streptococcus pyogenes [7] = assay: Antibacterial efficacy against Streptococcus pyogenes C203 infected orally dosed CD1 mouse model; type: functional; settings: C203, po; for ED50: read-out: PD50
Summary of the method: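 Sepsis model in female CD1 mice (6–8 weeks, 18–22 g). Lethal i.p. challenge (0.5 ml) at ≥100 median lethal doses. Streptococci were given in Todd-Hewitt broth; other organisms were given with 20% hog gastric mucin. A single oral gavage dose (0.5 ml, in 0.5% methylcellulose) was given at the time of challenge. The PD50 (mg/kg) was calculated by probit analysis.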

Streptococcus pneumoniae [8] = assay: Antibacterial activity against quinolone-resistant Streptococcus pneumoniae SP4333 infected twice daily orally dosed CD1 mouse; type: functional; settings: po; for ED50: read-out: PD50
Summary of the method: (§2)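 Pneumonia model in CD1 mice (n = 8), anaesthetised with ketamine i.p. Intranasal instillation of 50 μl of broth culture (10^8–10^9 CFU/ml, OD600 0.70), confirmed by plate counts. Oral therapy began 24 h post-challenge. Dosing was either once daily for 1 day or twice daily for 3 days. The result was given as the PD50 (mg/kg).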

Streptococcus pneumoniae [9] = assay: Antibacterial activity against Streptococcus pneumoniae SVI infected once daily orally dosed CD1 mouse; type: functional; settings: po; for ED50: read-out: PD50; summary of the method: as §2
Streptococcus pneumoniae [10] = assay: Bactericidal activity against Streptococcus pneumoniae SV1 at 2 ug/ml by time-kill study; type: functional, organism-based; summary of the method: as §1

SMILES	MIC (Escherichia coli) [µg/mL]	ED50 (Escherichia coli; read-out: PD50) [mg/kg]	MIC (Streptococcus pneumoniae [1]) [µg/mL]	MIC (Streptococcus pneumoniae [2]) [µg/mL]	Activity (Streptococcus pyogenes [3])	Activity (Streptococcus pyogenes [4])	MIC (Streptococcus pneumoniae [5]) [µg/mL]	Activity (Streptococcus pneumoniae [6])	MIC (Streptococcus pyogenes [7]) [µg/mL]	ED50 (Streptococcus pyogenes [7]) [mg/kg]	MIC (Streptococcus pneumoniae [8]) [µg/mL]	ED50 (Streptococcus pneumoniae [8]) [mg/kg]	MIC (Streptococcus pneumoniae [9]) [ng/mL]	ED50 (Streptococcus pneumoniae [9]) [mg/kg]	Activity (Streptococcus pneumoniae [10])
Cc1c(N2CC[C@@H]([C@H](C)N)C2)c(F)cc2c(=O)n(N)c(=O)n(C3CC3)c12	1 (≈ 2.77 µM)	82	0.06 (≈ 0.166 µM)	0.03 (≈ 0.083 µM)	Active	Active	0.125 (≈ 0.346 µM)	Active	0.015 (≈ 0.0415 µM)	0.7	0.03 (≈ 0.083 µM)	4.1	8 (≈ 0.0221 µM)	3.2	Active
C[C@H]1COc2c(N3CCN(C)CC3)c(F)cc3c(=O)c(C(=O)O)cn1c23.C[C@H]1COc2c(N3CCN(C)CC3)c(F)cc3c(=O)c(C(=O)O)cn1c23.O [LEVOFLOXACIN]									0.5	17.7		> 200		69	
